High-throughput results: PubChem, several laboratories
Mdm2-MdmX inh: inhibitors of human Mdm2-MdmX association, primary screen, cell-based, luminescence, split luciferase, SaOS-2, uHTS. SaOS-2 split-luciferase Mdm2/MdmX complementation. inhibition, % at 8 µM. 3% of 330,000 active. AID 485346, 2010;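 active = inhibition of at least 50% at 8 µM in the primary screen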
Target sequence (O15151 whole entry, looked up): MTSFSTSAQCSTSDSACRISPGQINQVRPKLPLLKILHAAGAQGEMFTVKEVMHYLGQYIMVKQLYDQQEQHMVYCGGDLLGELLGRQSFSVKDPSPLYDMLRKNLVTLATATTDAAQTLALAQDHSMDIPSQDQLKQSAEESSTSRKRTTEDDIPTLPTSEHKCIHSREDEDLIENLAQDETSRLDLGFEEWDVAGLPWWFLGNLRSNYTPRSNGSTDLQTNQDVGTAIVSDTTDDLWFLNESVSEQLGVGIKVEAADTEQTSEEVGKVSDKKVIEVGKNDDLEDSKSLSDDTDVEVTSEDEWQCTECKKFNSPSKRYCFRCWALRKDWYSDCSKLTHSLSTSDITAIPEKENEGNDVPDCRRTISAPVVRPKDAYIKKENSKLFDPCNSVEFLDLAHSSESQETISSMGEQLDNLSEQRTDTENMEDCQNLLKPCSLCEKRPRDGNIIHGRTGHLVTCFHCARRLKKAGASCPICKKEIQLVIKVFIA
Target sequence (Q00987 whole entry, looked up): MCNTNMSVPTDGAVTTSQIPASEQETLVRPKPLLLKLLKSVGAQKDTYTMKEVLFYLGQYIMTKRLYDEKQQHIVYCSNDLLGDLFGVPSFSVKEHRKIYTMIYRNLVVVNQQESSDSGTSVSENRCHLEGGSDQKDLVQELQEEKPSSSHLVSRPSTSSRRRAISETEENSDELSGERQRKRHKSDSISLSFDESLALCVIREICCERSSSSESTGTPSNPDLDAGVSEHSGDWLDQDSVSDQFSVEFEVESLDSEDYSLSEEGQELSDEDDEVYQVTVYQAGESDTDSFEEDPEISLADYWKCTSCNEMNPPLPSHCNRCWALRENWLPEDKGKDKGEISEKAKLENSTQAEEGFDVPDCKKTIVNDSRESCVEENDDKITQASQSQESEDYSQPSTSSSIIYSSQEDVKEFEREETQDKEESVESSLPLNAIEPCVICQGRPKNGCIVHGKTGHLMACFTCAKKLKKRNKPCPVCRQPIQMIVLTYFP
aSyn UTR inh: MLPCN primary screen, SNCA 5' untranslated region | alpha-synuclein 5'UTR reporter, inhibitor activity | inhibition, % (tested at 7.5 µM) | 0.82% of 300,000 active; in the data active = inhibition above about 60%; inconclusive = no clear call, values can overlap the other calls;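 note: H4 neuroglioblastoma cells stably carrying SNCA 5'UTR luciferase fusion; 0% = DMSO wells and 100% = positive control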
SKKanGAS inh: S. pyogenes SKKanGAS growth inhibitors in kanamycin, primary screen, streptokinase expression inhibitor project, SKKanGAS strain, BacTiter-Glo luminescence | 6 h | 1.3% of 300,000 active | inhibition, % at 7.5 µM;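 active = mean replicate score, as percent of positive control median, at least 50; inconclusive = mean below 50 but one replicate at or above 50; inactive = mean and every replicate below 50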;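 note: strain carries kanamycin resistance gene driven by streptokinase promoter and grows in 40 µg/ml kanamycin; loss of luminescence reflects streptokinase promoter inhibition or plain growth inhibition; 0% = median of DMSO wells and 100% = positive control at its reference dose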
T cruzi inh: inhibitors of intracellular T. cruzi growth, primary screen, luminescence, NIH3T3 host cells. inhibition, % (concentration not given with the values). T. cruzi beta-gal in NIH3T3, 90 h. 1.4% of 300,000 active;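 active = mean inhibition across valid replicates above about 55%, limit read from the data; inconclusive = mean below that limit but half or more replicates reach it; inactive = mean below it, under half of replicates reach it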;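 note: signal also drops with host cell toxicity which is not excluded here; 0% = plate median of DMSO wells and 100% = zero luminescence signal; higher percent means less beta-gal luminescence so fewer parasites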
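Read-out: Parasite load inhibition, % | Test system: Mouse NIH/3T3 fibroblasts infected with β-gal-expressing T. cruzi Tulahuen C4 | Amount: 5,000 cells/well | Medium: DMEM, 2% fetal bovine serum | Signal: GalScreen β-gal luminescence, detergent lysis, 60 min | Timing: 3 h attach, ≥90 h co-culture | Also added: Tulahuen C4 trypomastigotes, 5000/well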
CSC inhib: cancer stem cell viability inhibitors, primary screen, luminescence. 1.1% of 300,000 active. inhibition, % at 7.5 µM. cancer stem cell-like cells viability; in the data active = inhibition above about 75%; inconclusive = no clear call, values can overlap the other calls; tested in HMLE shEcad cells
* = called active by the depositor; ? = inconclusive; . = not tested or not shown; ! = a repeat was not active. The list is not random: actives were taken first. Their share in the collection is about 5.4%.

SMILES	Mdm2-MdmX inh	aSyn UTR inh	SKKanGAS inh	T cruzi inh	CSC inhib
CN(C)S(=O)(=O)c1cccc(NC(=O)c2ccccc2OCc2ccc(F)cc2)c1	25	31	3	24	.
COc1ccc(NS(=O)(=O)c2ccc(/C=C/C(=O)O)cc2)cc1S(=O)(=O)N1CCOCC1	18	7	-1	-7	-3
Cc1cccc(NC(=O)C2CC(=O)n3cnnc3S2)c1 (configuration not stated)	21	15	10	20	-4
O=C(Nc1ccc2ccccc2c1)c1ccc(NS(=O)(=O)c2ccc(Br)s2)cc1	-17	-102	96*	-7	-17
CC(=O)c1c(C)[nH]c(C(=O)OC(C)C(=O)Nc2ccc(C)c(S(=O)(=O)N3CCOCC3)c2)c1C (configuration not stated)	44	.	.	.	.
O=C(NCCC1=CCCCC1)C(=O)NCC(c1ccco1)N1CCN(c2ccccc2F)CC1 (configuration not stated)	36	-23	-4	-22	19
Cc1ccc(C)c2[nH]c(=O)c(CN(CC3CCCO3)C(=S)NCc3ccco3)cc12 (configuration not stated)	19	17	-4	25	-9
O=C(c1ccco1)N(CCCN1CCOCC1)c1nc(-c2ccc(F)cc2)cs1	-1	3	-9	69*	1
CN1CCN(/N=C/c2ccc(-c3ccc([N+](=O)[O-])cc3Cl)o2)CC1	11	-104	0	59*	54
C=CCNc1nc(-c2c(C)nc3ncccn23)cs1	9	-6	-4	-3	-33
COC(=O)C1(C)CCC(C(=O)Nc2ccccc2)C1(C)C (configuration not stated)	13	62*	-9	22	-14
O=C1OC(=O)c2cc([N+](=O)[O-])ccc21	27	.	.	.	2
O=C(NCc1ccncc1)c1cccc(S(=O)(=O)Nc2ccc(F)cc2)c1	20	.	.	.	.
Cc1cc(OCCCCOc2ccc(S(N)(=O)=O)c(C)c2)ccc1S(N)(=O)=O	20	31	15	5	6
Cc1ccc(Cl)cc1NC(=O)COC(=O)c1ccc(N2CCCC2)c([N+](=O)[O-])c1	34	5	-10	-23	11
CN(C)CCCN(C(=O)c1ccc(S(=O)(=O)N2CCc3ccccc3C2)cc1)c1nc2c(F)cccc2s1	10	8	12	42	-10
CC(C)CN1C(=S)SC(C)(C)C1n1oc(=O)n(-c2ccc(Cl)cc2)c1=O (configuration not stated)	32	-20	71*	39	53
CC(=O)N/C(=N/c1nc(C)cc(C)n1)Nc1ccc(NC(C)=O)cc1	25	16	1	-2	-16
CCOC(=O)c1c(C)nc2sc(C(N)=O)c(N)c2c1-c1ccc(OC)cc1	17	17	-3	21	12
Cc1ccc2nc(N3C(=O)CNC3=S)sc2c1	-24	-68	89*	-25	13
COc1cccc(-n2c(SCC(=O)Nc3sc4c(c3C(N)=O)CCC4)nc3ccccc3c2=O)c1	33	37	23	59*	-3
c1ccc(N2CCN(Cc3nc4ccccc4[nH]3)CC2)nc1	-6	-11	1	-3	-2
COc1ccccc1CC(=O)N1CCCC(CCC(=O)NCc2ccccc2F)C1 (configuration not stated)	13	-10	2	3	-3
COc1ccc(CCNC(=O)COC(=O)c2cc(Cl)nc(Cl)c2)cc1	13	.	.	.	-21
CSc1cccc(-c2nnc(NC(=O)c3cccc(N4C(=O)CCC4=O)c3)o2)c1	14	-20	85*	-10	17
SMILES	Mdm2-MdmX inh	aSyn UTR inh	SKKanGAS inh	T cruzi inh	CSC inhib
COc1ccc(NCc2nc3ccccc3n2CCOc2ccccc2)cc1	-8	-207	25	69*	-7
O=C(Cn1cc(C(F)(F)F)ccc1=O)NC1CCCC1	-23	.	.	.	-14
CCc1ccc(CN(C)Cc2nc(-c3cccc(Cl)c3)no2)nc1	12	0	62*	-10	-1
CCOC(=O)c1c(C)[nH]c(C)c1S(=O)(=O)NCCCN1CCOCC1	19	-26	-1	-1	-13
C[C@H](NC(=O)c1[nH]cnc1C(=O)Nc1cccc(Cl)c1)c1ccccc1	34	.	.	.	16
Clc1ccc(COc2cccc(CNCc3ccncc3)c2)cc1	12	31	0	70*	23
C[C@H]1COC2=C1C(=O)C(=O)c1c2ccc2c1CCCC2(C)C	.	102*	86*	-8	67
COc1ccc(CC(=O)Nc2nc(-c3ccncc3)cs2)cc1	-5	-60	2	67*	-43
CC(C)C[C@H](NC(=O)c1nc[nH]c1C(=O)NCC(=O)OC(C)(C)C)C(=O)OC(C)(C)C	16	21	9	4	-4
Cc1nn(C)cc1CN1CCCC(C(=O)c2ccc(-c3ccccc3)cc2)C1 (configuration not stated)	17	19	-4	62*	17
NCCCCc1cn(CC(=O)N2CCNCC2)nn1	-9	-8	3	-3	1
O=C(Nc1ccc(Br)cc1)c1ccc(N2C(=O)C3CC=C(Cl)CC3C2=O)cc1 (configuration not stated)	22	-1	-4	-1	9
O=C(O)CN1C(=O)/C(=C\c2ccccc2OCc2ccc(F)cc2)SC1=S	14	0	21	-11	22
Cc1c(C(=O)OCC(=O)Nc2cccc(S(N)(=O)=O)c2)oc2c1ccc1ccccc12	-13	22	66*	3	4
O=C(NNC(=S)NC(=O)c1cccnc1)c1ccc(Cl)cc1	11	-12	52*	-11	17
O=C(Nc1cc(Cl)ccc1Cl)c1ccc(-c2ccccc2)cc1	2	-40	1	18	7
O=C(CSc1n[nH]c(-c2ccccn2)n1)Nc1ccc(Cl)cc1	40	74*	-7	47	-2
Cc1ccc(NC(=O)CSc2nc(O)cc(=O)n2-c2ccc(C)cc2)cc1	8	22	77*	-3	13
O=C(NCCCN1CCCCC1)C1CCC(CNS(=O)(=O)c2cccc3nsnc23)CC1 (configuration not stated)	13	2	-3	-1	.
c1coc(CNc2nc3ccccc3n2CCN2CCOCC2)c1	-6	1	0	5	-5
Cc1ccc(Cn2c(=O)n(Cc3ccco3)c(=O)c3ccccc32)cc1	-3	34	55*	9	-8
Cc1ccc2nsnc2c1NC(=O)Cc1ccc(Cl)cc1	-15	15	3	-5	-11
Cc1ccc(-n2[nH]c(C)c(/C=N/NC(=O)c3ccc(O)cc3O)c2=O)cc1	50	-41	102*	-8	39
CN(C)CCCNC(=O)CC1C[C@H](C(=O)N2CCOCC2)[C@@]2(CCC3CCCC3)c3[nH]c4ccccc4c3CCN2C1=O (some centres not stated)	36	.	.	.	.
Cc1ccc(C)c(S(=O)(=O)/N=C2\C=C(NS(=O)(=O)c3ccccc3)C(=O)c3ccccc32)c1	22	20	107*	-9	.
CCCCCCSc1ccc(-c2nc3ccc(C)cn3c2NCc2ccccc2)cc1OC	49	-14	33	56*	69
Cc1ccc(C2CC(c3cccs3)=NN2C(=O)CSc2nc(=O)n3ccc(C)cc3n2)cc1 (configuration not stated)	15	-11	40	60*	6
CCc1ccc([C@@H]2CC=C(C(=O)O)[C@H](c3ccc(Cl)cc3)N2S(=O)(=O)c2ccc(C)cc2)cc1	3	.	.	.	79*
O=C(N/N=C/c1ccco1)c1cc(-c2cccc(Br)c2)nc2ccccc12	22	-7	4	2	31
CCOc1ccc(C(=O)Nc2ccc(Cc3ccncc3)cc2)cc1Br	13	-4	-10	74*	-2
